Assay results reported in PMC12752248 (BMC Biotechnology, 2025).
Read-outs that look alike come from different tables or passages of the source. Marks after values point to notes of the source that are not given here. Values belong to the molecule of their own block, whether it stands above or below them.

Experiments:
[1] = molecular target: T1, BJ6PAD-N (Bacillus subtilis, UniProt O07006); assay: Effects of metal ions and chemical reagents on enzyme activity, BJ6PAD-N; format: biochemical, Bacillus subtilis J6; settings: 60 min incubation, no additive = 100%
T1 sequence (O07006 with tags, fused parts or gaps A39G/H105Y/L108V/E129D/F132Y/K134N/E136A/V138I/D139N/E142T/V143L/K146E): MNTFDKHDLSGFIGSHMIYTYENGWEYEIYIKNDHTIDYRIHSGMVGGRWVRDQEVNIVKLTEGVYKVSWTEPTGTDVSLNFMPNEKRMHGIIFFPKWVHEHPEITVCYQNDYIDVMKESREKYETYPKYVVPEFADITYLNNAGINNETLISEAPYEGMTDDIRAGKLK
Outline: (§1)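 His-tagged enzyme was expressed in E. coli BL21(DE3) and Ni-agarose purified. It was incubated 60 min with each metal ion (K⁺, Mg²⁺, Ca²⁺, Fe²⁺, Mn²⁺, Cu²⁺, Zn²⁺), EDTA, SDS or Triton X-100 at final concentrations of 1 or 5 mmol/L. Activity was then assayed in 50 mmol/L citrate-Na₂HPO₄ pH 6.0 at 37 ℃ for 5 min, stopped with methanol, with residual substrate by C18 HPLC at 280 nm. Done in triplicate.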

[2] = molecular target: T2, BJ6PAD (Bacillus subtilis, UniProt O07006); assay: Effects of metal ions and chemical reagents on enzyme activity, BJ6PAD; format: biochemical, Bacillus subtilis J6; settings: 60 min incubation, no additive = 100%
T2 sequence (O07006 with tags, fused parts or gaps A39G/H105Y/L108V/E129D/F132Y/K134N/E136A/V138I/D139N/E142T/V143L/K146E): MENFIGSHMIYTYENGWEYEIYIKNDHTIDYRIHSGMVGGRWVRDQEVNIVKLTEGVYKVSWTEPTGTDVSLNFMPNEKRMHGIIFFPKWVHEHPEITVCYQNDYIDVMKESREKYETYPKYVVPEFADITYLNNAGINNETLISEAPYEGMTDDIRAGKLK
Outline: as §1

[3] = molecular target: T2, BJ6PAD; assay: Specific enzyme activity towards phenolic acid substrates, BJ6PAD; format: biochemical, Bacillus subtilis J6; settings: 37 ℃, pH 6.0; pCA, FA, CafA 10 mmol/L, SA 6 mmol/L
Outline: (§2)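 Both purified His-tagged enzymes were reacted at 37 ℃ in 50 mmol/L citrate-Na₂HPO₄ pH 6.0 for 5 min with three hydroxycinnamic acids at 10 mmol/L or sinapic-type acid at 6 mmol/L. Reactions were stopped with methanol, with an enzyme-free buffer control. Remaining substrate was measured by C18 HPLC at 280 nm. One IU is 1 µmol substrate converted/min; protein was by BCA, giving IU/mg. Done in triplicate.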

[4] = molecular target: T1, BJ6PAD-N; assay: Isothermal titration calorimetry of enzyme-substrate interaction, BJ6PAD-N; format: binding, Bacillus subtilis J6
Outline: (§3)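 Ni-purified His-tagged enzyme, eluted in […] buffer pH 7.9–8.1, was placed in the cell at 0.02 mmol/L. Each of four phenolic acid substrates (0.2 mmol/L in the same buffer) was in the syringe. All solutions were degassed 10 min. Twenty 2 µL injections were given 150 s apart at 37 °C with 350 rpm stirring. Thermodynamic parameters came from an independent-site model fit, in triplicate.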

[5] = molecular target: T1, BJ6PAD-N; assay: Enzymatic kinetic parameters; format: biochemical, Bacillus subtilis J6
[6] = molecular target: T2, BJ6PAD; assay: Enzymatic kinetic parameters; format: biochemical, Bacillus subtilis J6
[7] = molecular target: T2, BJ6PAD; assay: Isothermal titration calorimetry of enzyme-substrate interaction, BJ6PAD; format: binding, Bacillus subtilis J6
Outline: as §3

[8] = test system: BJ6PAD-N; assay: Specific enzyme activity towards phenolic acid substrates, BJ6PAD-N; format: biochemical, Bacillus subtilis J6; settings: BJ6PAD-N vs BJ6PAD
Outline: as §2

[9] = molecular target: T1, BJ6PAD-N; assay: as above; format: biochemical, Bacillus subtilis J6; settings: 37 ℃, pH 6.0; pCA, FA, CafA 10 mmol/L, SA 6 mmol/L
Outline: as §2

[10] = test system: BJ6PAD-N; assay: Enzymatic kinetic parameters; format: biochemical, Bacillus subtilis J6; settings: BJ6PAD-N vs BJ6PAD
[11] = substrate: O=C(O)C=Cc1ccc(O)cc1; assay: Enzymatic kinetic parameters; format: biochemical, Bacillus subtilis J6; settings: pH 6.0

Molecule: [K+] [K^+]
Residual enzyme activity ([1]; 1 mmol/L additive): 96.63 ± 2.16^a %
Residual enzyme activity ([1]; 5 mmol/L additive): 89.61 ± 1.14^a %
Residual enzyme activity ([2]; 1 mmol/L additive): 104.96 ± 0.24^b %
Residual enzyme activity ([2]; 5 mmol/L additive): 98.61 ± 1.46^b %

Molecule: CCCCCCCCCCCCOS(=O)(=O)[O-].[Na+] [SDS, sodium dodecyl sulfate]
Residual enzyme activity ([1]; 1 mmol/L additive): 80.5 ± 0.91^b %
Residual enzyme activity ([2]; 1 mmol/L additive): 67.75 ± 1.3^a %

B1: BJ6PAD (Bacillus subtilis subsp. subtilis str. 168) (protein)
chain: T2 sequence (O07006 with tags, fused parts or gaps A39G/H105Y/L108V/E129D/F132Y/K134N/E136A/V138I/D139N/E142T/V143L/K146E)
Km [11]: 6.87 ± 0.36^b mmol/L
Vmax [11]: 335 ± 5.45 µmol/min/mg
kcat [11]: 107 ± 1.42 s⁻¹
kcat/Km [11]: 15600 ± 1070 M⁻¹ s⁻¹

B2: BJ6PAD-N (Bacillus subtilis subsp. subtilis str. 168) (protein)
chain: T1 sequence (O07006 with tags, fused parts or gaps A39G/H105Y/L108V/E129D/F132Y/K134N/E136A/V138I/D139N/E142T/V143L/K146E)
Km [11]: 11.85 ± 0.56^a mmol/L
Vmax [11]: 536.4 ± 2.55 µmol/min/mg
kcat [11]: 179 ± 3.41 s⁻¹
kcat/Km [11]: 15070 ± 80 M⁻¹ s⁻¹

More lines, now with the values ahead:

Specific enzyme activity [3]: 92.34 ± 0.57^b IU/mg
Kd [4]: 7 µM
ΔG ([4]; ITC, 37 °C): -7.292 kcal/mol
ΔH ([4]; ITC, 37 °C): -14.9 kcal/mol
ΔS ([4]; ITC, 37 °C): -0.10 kJ/mol·K
Km [5]: 3.03 ± 0.12 mM
Vmax [5]: 139.3 ± 5.70^ab IU/mg
kcat [5]: 46.39 ± 1.55^ab s^− 1
Km [6]: 3.54 ± 1.05 mM
Vmax [6]: 137.1 ± 8.87^b IU/mg
kcat [6]: 43.67 ± 3.61^b s^− 1
Kd [7]: 4.23 µM
ΔG ([7]; ITC, 37 °C): -7.622 kcal/mol
ΔH ([7]; ITC, 37 °C): -8.444 kcal/mol
Increase of specific enzyme activity of BJ6PAD-N compared with BJ6PAD [8]: 9.25%
Specific enzyme activity [9]: 100.88 ± 3.71^a IU/mg
Molecule: O=C(O)/C=C/c1ccc(O)c(O)c1 [caffeic acid]

Specific enzyme activity [3]: 150.85 ± 2.15^b IU/mg
Kd ([4]; ITC, 37 °C): 59.4 µM
ΔG ([4]; ITC, 37 °C): -6.016 kcal/mol
ΔH ([4]; ITC, 37 °C): -0.629 kcal/mol
ΔS ([4]; ITC, 37 °C): 0.07 kJ/mol·K
Km [5]: 8.42 ± 0.19 mM
Vmax [5]: 337.97 ± 7.10^a IU/mg
kcat [5]: 112.54 ± 1.93^a s^− 1
Km [6]: 4.62 ± 0.01 mM
Vmax [6]: 229.73 ± 4.95^b IU/mg
kcat [6]: 73.17 ± 1.29^b s^− 1
Kd ([7]; ITC, 37 °C): 1.25 µM
ΔG ([7]; ITC, 37 °C): -8.384 kcal/mol
ΔH ([7]; ITC, 37 °C): -5.134 kcal/mol
ΔS ([7]; ITC, 37 °C): 0.04 kJ/mol·K
Increase of specific enzyme activity of BJ6PAD-N compared with BJ6PAD [8]: 18.37%
Specific enzyme activity [9]: 178.56 ± 1.58^a IU/mg
Molecule: COc1cc(/C=C/C(=O)O)ccc1O [ferulic acid]

Specific enzyme activity [3]: 209.82 ± 1.41^b IU/mg
Kd [4]: 16.3 µM
ΔG ([4]; ITC, 37 °C): -6.812 kcal/mol
ΔH ([4]; ITC, 37 °C): -1.45 kcal/mol
ΔS ([4]; ITC, 37 °C): 0.07 kJ/mol·K
Kd [7]: 12.8 µM
ΔG ([7]; ITC, 37 °C): -6.917 kcal/mol
ΔH ([7]; ITC, 37 °C): -14.71 kcal/mol
Increase of specific enzyme activity of BJ6PAD-N compared with BJ6PAD [8]: 18.65%
Specific enzyme activity [9]: 248.96 ± 1.59^a IU/mg
Molecule: O=C(O)/C=C/c1ccc(O)cc1 [p-coumaric acid]

Specific enzyme activity [3]: 17.37 ± 0.64^b IU/mg
Kd ([4]; ITC, 37 °C): 7.02 µM
ΔG ([4]; ITC, 37 °C): -7.337 kcal/mol
ΔH ([4]; ITC, 37 °C): -0.098 kcal/mol
ΔS ([4]; ITC, 37 °C): 0.10 kJ/mol·K
Decrease in Km value of BJ6PAD-N compared with BJ6PAD [10]: 70.17%
Increase of catalytic efficiency (kcat/Km) of BJ6PAD-N over BJ6PAD [10]: 1.93 fold
Km [5]: 1.25 ± 0.11 mM
Vmax [5]: 29.48 ± 1.23^a IU/mg
kcat [5]: 9.82 ± 0.33^a s^− 1
Km [6]: 4.19 ± 1.13 mM
Vmax [6]: 35.02 ± 6.03^a IU/mg
kcat [6]: 11.15 ± 1.57^a s^− 1
Kd ([7]; ITC, 37 °C): 19.3 µM
ΔG ([7]; ITC, 37 °C): -6.678 kcal/mol
ΔH ([7]; ITC, 37 °C): -10.25 kcal/mol
Increase of specific enzyme activity of BJ6PAD-N compared with BJ6PAD [8]: 34.83%
Specific enzyme activity [9]: 23.42 ± 0.02^a IU/mg
Molecule: COc1cc(/C=C/C(=O)O)cc(OC)c1O [sinapic acid]
